The target in data set [1] is Replicase polyprotein 1ab (Severe acute respiratory syndrome coronavirus 2) (UniProt P0DTD1). The data set can be described thus: Inhibition of N-terminal 6His/SUMO-tagged SARS-CoV-2 NSP14 expressed in Escherichia coli Rosetta 2 (DE3) PlysS cells using 5'GpppACCCCCCCCC-Biotin 3' and 3H-SAM as substrates at 300 uM incubated for 30 mins by TopCount scintillation proximity assay relative to control.

The target of data set [2] is Replicase polyprotein 1ab (Severe acute respiratory syndrome coronavirus 2, UniProt P0DTD1). The data set can be described thus: (§1) Inhibition of N-terminal 6His/SUMO-tagged SARS-CoV-2 NSP14 expressed in Escherichia coli Rosetta 2 (DE3) PlysS cells using 5'GpppACCCCCCCCC-Biotin 3' and 3H-SAM as substrates incubated for 30 mins by TopCount scintillation proximity assay.

Data set [3] can be described thus: Aggregation property of the compound in KPi buffer at pH 7.0 assessed as formation of colloid-like particles by dynamic light scattering analysis. It counts as physicochemical. An outline of the steps: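 Compounds diluted as 8-point half-log series in filtered 50 mM KPi, pH 7.0, with 1% v/v DMSO final. Particles detected by dynamic light scattering, triplicate at each concentration. CAC taken as the intersection of separate nonlinear fits to aggregating (>10^6 scattering intensity) and non-aggregating data.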

For data set [4], the species on record is Homo sapiens. The data set can be described thus: Inhibition of MDH (unknown origin) using oxaloacetic acid as substrate preincubated with compound for 5 mins followed by substrate addition and measured after 1.5 min in the presence of NADH by absorbance based plate reader analysis. The settings on record: time 6.5 min. Put shortly: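 MDH assay at room temperature in 50 mM KPi, pH 7.0, with 1% v/v DMSO final. Compound preincubated 5 min with 2 nM enzyme. Reaction started with 200 μM NADH plus 200 μM oxaloacetic acid, and absorbance followed at 340 nm for 1 min 30 s. Initial rate divided by the DMSO control rate. Single top concentration in triplicate; eight-point half-log curves in triplicate where inhibition exceeded 40%.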

The species entered for data set [5] is Homo sapiens. The data set can be described thus: Inhibition of MDH (unknown origin) using oxaloacetic acid as substrate preincubated with compound for 5 mins followed by substrate addition and measured after 1.5 min in the presence of NADH and 0.01% Triton-X 100 by absorbance based plate reader analysis. The settings on record: time 6.5 min. An outline of the steps:
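Detergent-reversal MDH assay: 50 mM KPi, pH 7.0, with 1% v/v DMSO and 0.01% v/v Triton X-100. Enzyme at 2 nM preincubated 5 min with compound, then started with 200 μM NADH plus 200 μM oxaloacetate. A340 read for 1 min 30 s, rate normalised to DMSO control. Eight-point half-log curves in triplicate.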

Data set [6] has as its system Bacteria. The data set is described as follows: Inhibition of beta-lactamase AmpC (unknown origin) pre-incubated with compound for 5 mins followed by substrate addition and measured after 1.5 mins in the presence of 0.01% Triton-X 100 by absorbance based plate reader analysis. The settings on record: time 6.5 min. An outline of the steps:
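AmpC detergent-reversal assay: 50 mM KPi, pH 7.0, with 1% v/v DMSO and 0.01% v/v Triton X-100. Enzyme at 2 nM preincubated 5 min with compound, then 50 μM CENTA (405 nm) or nitrocefin (490 nm) added. Absorbance followed for 1 min 30 s and rate normalised to DMSO. Eight-point half-log curves in triplicate.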

Data set [7] deals with Bacteria. The data set is described as follows: Inhibition of beta-lactamase AmpC (unknown origin) pre-incubated with compound for 5 mins followed by substrate addition and measured after 1.5 mins by absorbance based plate reader analysis. The conditions noted are these: time 6.5 min. Put shortly: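 AmpC at 2 nM preincubated 5 min with compound at room temperature in 50 mM KPi, pH 7.0, with 1% v/v DMSO. Started with 50 μM CENTA (read at 405 nm) or 50 μM nitrocefin (read at 490 nm), monitored 1 min 30 s. Initial rate taken as % of DMSO control. Top concentration in triplicate; eight-point half-log curves in triplicate where inhibition exceeded 40%.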

In data set [8] the target is Replicase polyprotein 1ab (Severe acute respiratory syndrome coronavirus 2) (UniProt P0DTD1). The data set can be described thus: Inhibition of N-terminal 6His/SUMO-tagged SARS-CoV-2 NSP14 expressed in Escherichia coli Rosetta 2 (DE3) PlysS cells using 5'GpppACCCCCCCCC-Biotin 3' and 3H-SAM as substrates at 100 uM incubated for 30 mins by TopCount scintillation proximity assay relative to control.

Data set [9] shares this target. The data set is described as §1.

The source made the active and inactive calls. No cut-off for these calls is given here.

Compound `Cn1ncc(N)c1-c1cc2ccccc2[nH]1` came in with an inhibition in [1] of more than 50%. Further, 341 µM corresponded to half-maximal inhibition in data set [2] (IC50). Further, the result in [3] was Active.
Regarding `Cn1c(C(=O)NCc2ccc(O)c([N+](=O)[O-])c2)c(Br)c2ccccc21`, the inhibition entry in the data set listed under Homo sapiens [4] and in the data set on Bacteria [7] was “Active” each time. Also, the inhibition entry in the data set listed under Homo sapiens [5] and in the data set with Bacteria [6] was “inactive” throughout. The half-inhibitory concentration (IC50) in data set [2] is 19 µM. Also, the outcome in data set [3] was Active.
`CN(Cc1ccncc1)c1cc(Br)ncn1` displayed an inhibition in [1] of more than 50%. Moreover, inhibition in [2] was half-maximal at 170 µM (IC50). In [3], the result was Active.
In [2], `Cn1c(=O)[nH]c2ncc(-c3cccc(C(=O)Nc4ccc(Cl)c(CO)c4)c3)cc21` showed an IC50 of 15 µM.
With `C#Cc1cccc(NC(=O)c2cccc(-c3cnc4[nH]c(=O)n(C)c4c3)c2)c1`, the inhibition result in the data set listed under Homo sapiens [4] and in the data set with Bacteria [7] was “inactive” in each case. Besides, the CAC in [3] stood at 10 µM.
`Nc1cn2cc(-c3cscc3Cl)ncc2n1` registered an inhibition in data set [1] of more than 50%. The IC50 in [2] is 78 µM.
In data set [2], `COc1cc(F)cc(NC(=O)c2cccc(-c3cnc4[nH]c(=O)n(C)c4c3)c2)c1` displayed an IC50 of 14 µM.
Compound `N#Cc1cncc(NCc2cc(Br)c[nH]2)n1` came in with an inhibition in data set [1] of more than 50%. Further, the IC50 in data set [2] is 60 µM.
For the compound `O=Cc1cc(F)c(C(=O)Nc2cc(Cl)c3c(c2)OCCO3)cc1F`, the IC50 in [2] stood at 25 µM. The compound also gave an inhibition in data set [8] of more than 50%.
As for `CCc1c(C(=O)/C=C/c2ccc(O)c([N+](=O)[O-])c2)oc2ccccc12`, the IC50 in data set [2] is 25 µM.
Consider `CN(C)c1cncc(NC(=O)c2ccc(C=O)cc2O)c1`, for which the inhibition entry in the data set filed under Homo sapiens [4] and with Bacteria [7] was “inactive” throughout. This compound had an IC50 in data set [2] of 12 µM. In addition, the inhibition in data set [8] was more than 50%.
In [2], `O=C(OCc1cn2cc(Br)ccc2n1)c1cc(-c2ccco2)[nH]n1` returned an IC50 of 6 µM.
Take `CCC(=O)NCCC(=O)N1CCC(C2C(=O)Nc3cc(Cl)ccc32)CC1` (centres undefined): in [9], the inhibition result was “inactive”.
In the case of `C=C(Cl)COC(=O)c1cnc2[nH]ccc2c1`, the inhibition result in the data set listed under Homo sapiens [4] was “Active”. This compound showed an inhibition in data set [1] of more than 50%. Inhibition in data set [2] was half-maximal at 31 µM (IC50).
`Cc1cc(C(=O)Nc2cccc(N3CCNC3=O)c2C)sc1C=O` came in with an IC50 in data set [2] of 3.5 µM. Also, the inhibition in data set [8] was more than 50%.
In [1], `O=C(NC1CSC1)c1ncnn2cccc12` returned an inhibition of more than 50%. For the same compound, half-maximal inhibition in data set [2] (IC50) required 62 µM. For the same compound, in [3], the outcome was Active.
Take `Cc1c(C(=O)/C=C/c2cc(Br)c(O)cc2F)c(C#N)c2n1CCC2`: the inhibition result in the data set filed under Homo sapiens [4] and with Bacteria [7] was “Active” in each case. In addition, the inhibition result in the data set filed under Homo sapiens [5] and in the data set with Bacteria [6] was “inactive” each time. Besides, the result in data set [3] was Active.
As for `N#Cc1c(C(=O)NCc2ccc(O)c([N+](=O)[O-])c2)[nH]c2ccccc12`, the inhibition entry in the data set filed under Homo sapiens [4] and in the data set with Bacteria [7] was “Active” throughout. The inhibition entry in the data set filed under Homo sapiens [5] and with Bacteria [6] was “inactive” each time. Further, the concentration for half-maximal inhibition (IC50) in data set [2] is 27 µM. The result in data set [3] was Active.
In turn, `O=Cc1nc2ccccn2c1C=C1COC1` showed an IC50 in data set [2] of 11 µM. This compound yielded an inhibition in data set [8] of more than 50%.
Consider `CC(C)SCn1cnc2cnn(C)c2c1=O`, for which, in the data set listed under Homo sapiens [4], the inhibition result was “Active”. For the same compound, the inhibition entry in the data set filed under Homo sapiens [5] was “inactive”. Further, the inhibition in data set [1] was more than 50%. The compound also had an IC50 in data set [2] of 59 µM. The result in data set [3] was Active.
Turning to `Cc1nc2ncc(-c3c[nH]nn3)cc2[nH]1`, in data set [1], the inhibition is more than 50%. In data set [2], this compound returned an IC50 of 127 µM. In addition, the outcome in data set [3] was Active.
